Assay results of several laboratories.
Compare with care: the assays were run in different laboratories.
Target: Casein kinase II subunit alpha' (CSNK2A2, Homo sapiens, UniProt P19784)

Nc1c(C(=O)NCc2ccc(C(=O)NCCCC3CCCCC3)cc2)cnn1-c1ccccc1 — remaining binding (cell-free assay; competition with immobilised ligand; 0.1 µM): 100%
C=CC(=O)Nc1cc(Nc2nccc(Nc3cc(Cl)c(F)cc3C(C)(C)O)n2)c(OC)cc1N1CC[C@@H](N(C)C)C1 — inhibition (enzyme activity; inhibitor; 1 µM): -6%
Cn1cnc(Br)c1C1=CN(c2ncnc3[nH]cnc23)CCS1 — inhibition (enzyme activity; inhibitor; radiometric; 50 nM): 19.7%
CCS(=O)(=O)c1cc2cc(C[C@](O)(CC(C)(C)c3ccc(F)cc3C(N)=O)C(F)(F)F)[nH]c2cn1 — remaining binding (cell-free assay; competition with immobilised ligand; 1 µM): 92%
Cc1ccc(NC(=O)c2ccc(C)c(C(F)(F)F)c2)cc1C#Cc1nn(C2CCC(O)CC2)c2ncnc(N)c12 (stereo not drawn) — remaining signal (cell-free assay; inhibitor; 10 µM): 92%
CCN(CC)CCNC(=O)c1c(C)[nH]c(/C=C2\C(=O)Nc3ccc(F)cc32)c1C — inhibition (enzyme activity; inhibitor; 10 µM): 49%
N#CCCc1ccc2c(c1)-c1[nH]c3ccc([N+](=O)[O-])cc3c1CC(=O)N2 — remaining signal (cell-free assay; 0.5 µM): 92.9%
Nc1ncnc2occ(-c3ccc(NC(=O)Nc4cc(C(F)(F)F)ccc4F)cc3)c12 — remaining activity (enzyme activity; inhibitor; 20 µM): 41%
CCN(CC)c1ccc(C2=NNC(=O)CC2C)cc1[N+](=O)[O-] (stereo not drawn) — remaining activity (enzyme activity; inhibitor; 10 µM): 103%
COc1cc2ncnc(Nc3ccc(Oc4ccccc4)c(C)c3C)c2cc1OC — inhibition (enzyme activity; inhibitor; 1 µM): -1%
O=C(Nc1cnn(-c2csc(C(=O)NC3COC3)c2)c1)Nc1c(F)cccc1Cl — remaining activity (enzyme activity; inhibitor; 5 µM): 96.6%
CNC(=O)c1cc(Oc2ccc(NC(=O)Nc3ccc(Cl)c(C(F)(F)F)c3)cc2)ccn1 — inhibition (enzyme activity; inhibitor; 0.3 µM): -33%
CC(C)CC(=O)N1CCc2nc(-c3ccc(Br)cc3)nc(N(C)Cc3ccccc3)c2C1 — remaining binding (cell-free assay; competition with immobilised ligand; 0.1 µM): 88%
Cc1ccc(C(=O)Nc2ccc(CN3CCN(C)CC3)c(C(F)(F)F)c2)cc1C#Cc1cnc2cccnn12 — remaining activity (enzyme activity; inhibitor; 23.5 nM): 94%
CCCS(=O)(=O)Nc1ccc(F)c(C(=O)c2c[nH]c3ncc(-c4ccc(Cl)cc4)cc23)c1F — inhibition (enzyme activity; inhibitor; 1 µM): < 10%
CCCCNc1ncc2c(-c3ccc(F)cc3)nn(C[C@H]3CC[C@H](N)CC3)c2n1 — inhibition (target engagement in cells; inhibitor; chemoproteomics; 20 mM): -43.5%
COc1ccc2c(O[C@@H]3C[C@H]4C(=O)N[C@]5(C(=O)O)CC5/C=C\CCCCC[C@H](NC(=O)OC5CCCC5)C(=O)N4C3)cc(-c3csc(NC(=O)C(C)C)n3)nc2c1C (stereo partly drawn) — remaining binding (cell-free assay; competition with immobilised ligand; 1 µM): 100%
CC(C)c1ccc(NC(=O)c2cccs2)c(-c2nc3ccccc3[nH]c2=O)c1 — activity vs control (enzyme activity; inhibitor; 1 µM): 121%
CSc1cccnc1N1CCN(Cc2nc3ccccc3[nH]2)CC1 — remaining binding (cell-free assay; competition with immobilised ligand; 1 µM): 100%
O=C1Nc2ccc(Cl)cc2C1=Cc1cc(Cl)c(O)c(Cl)c1 — remaining signal (cell-free assay; 0.5 µM): 33.3%
O=C(Nc1cccnn1)N1CCC(=Cc2cccc(Oc3ccc(C(F)(F)F)cn3)c2)CC1 — remaining binding (cell-free assay; competition with immobilised ligand; 1 µM): 100%
Cc1ccc(Nc2nccc(N(C)c3ccc4c(C)n(C)nc4c3)n2)cc1S(N)(=O)=O — inhibition (enzyme activity; inhibitor; 10 µM): -14%
COc1cccc(CNC(=O)c2nc3scc(COCc4ccc(C(=O)O)cc4)c3c(=O)[nH]2)c1 — remaining binding (cell-free assay; competition with immobilised ligand; 1 µM): 79.4%
CC(C)(C)c1nc2c(s1)c1nc(N)ncc1c1ccc(NS(=O)(=O)c3c(F)cccc3F)c(F)c12 — remaining activity (enzyme activity; inhibitor; radiometric; 1 µM): 94%
